Laboratory results taken from ChEMBL document CHEMBL4422640, “Design, synthesis and biological evaluation of tetrazole-containing RXRα ligands as anticancer agents” (Eur J Med Chem, 2019).
pIC50, pKd: −log10 of the molar value. Calls of active or inactive are those of the source. The rule behind the calls is not given here.

Tests used:
[1] = biological target: T1, Retinoic acid receptor RXR-alpha (Homo sapiens) (UniProt P19793); assay: Antagonist activity at Gal4-fused human RXRalpha LBD (unknown origin) assessed as inhibition of 9-cis-retinoic acid-induced transactivation at 1 to 50 uM after 18 hrs by cell-based dual luciferase reporter gene assay
T1 sequence (whole entry): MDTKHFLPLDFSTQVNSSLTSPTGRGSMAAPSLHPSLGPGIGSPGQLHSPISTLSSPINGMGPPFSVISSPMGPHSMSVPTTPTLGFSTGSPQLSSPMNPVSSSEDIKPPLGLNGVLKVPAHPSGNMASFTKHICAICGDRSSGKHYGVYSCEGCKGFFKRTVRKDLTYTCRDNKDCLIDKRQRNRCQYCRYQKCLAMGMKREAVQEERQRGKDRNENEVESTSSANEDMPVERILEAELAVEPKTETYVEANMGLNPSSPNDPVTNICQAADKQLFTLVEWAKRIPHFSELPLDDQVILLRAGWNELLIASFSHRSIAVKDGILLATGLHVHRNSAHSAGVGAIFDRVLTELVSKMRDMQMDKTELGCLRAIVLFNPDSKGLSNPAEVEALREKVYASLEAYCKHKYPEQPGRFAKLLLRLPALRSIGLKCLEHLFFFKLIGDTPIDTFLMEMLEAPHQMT
Summary of the method: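 Cells transfected with Gal4 reporter plus Gal4-RXRα/LBD plasmids for 24 h, then treated with compounds at 1, 10 and 50 µM in the presence of 9-cis-RA for 18 h. Firefly luciferase read from lysates, normalized to Renilla. A compound counted as antagonist when inhibition was dose-dependent.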

MCF7 [2] = assay: Growth inhibition of human MCF7 cells after 48 hrs by MTT assay; format: functional, cell-based; settings: MCF7, 48 h
Summary of the method: (§1)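 MDA-MB-231 grown in DMEM, MCF-7 in MEM, each with 10% FBS, 37 °C, 5% CO2. Confluent cells exposed to compound, 0.195–100 μM, for 48 h. Then 2 mg/mL MTT for 4 h at 37 °C, formazan dissolved in DMSO, absorbance read at 490 nm. IC50 values are the mean of three independent experiments.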

MDA-MB-231 = assay: Growth inhibition of human MDA-MB-231 cells after 48 hrs by MTT assay; format: functional, cell-based; settings: MDA-MB-231, 48 h; summary of the method: as §1
[3] = biological target: T1, Retinoic acid receptor RXR-alpha (Homo sapiens); assay: Inhibition of RXRalpha in human MCF7 cells assessed as increase in PARP cleavage after 12 hrs by Immunoblotting analysis; format: cell-based
Summary of the method: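 MCF-7 cells in medium with 0% FBS treated with compounds, with or without TNF-α (20 ng/mL), for 12 h. PARP cleavage read by immunoblot (10% SDS-PAGE, ECL). For the RXRα-dependence check, cells got control or RXRα siRNA for 48 h, then compounds at 30 µM for 12 h.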

[4] = biological target: T1, Retinoic acid receptor RXR-alpha (Homo sapiens); assay: Inhibition of RXRalpha in human HeLa cells assessed as increase in PARP cleavage after 8 hrs by Immunoblotting analysis; format: cell-based
Summary of the method: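 HeLa cells in medium with 0% FBS treated with compounds, with or without TNF-α (20 ng/mL), for 8 h. PARP cleavage detected by immunoblot: 10% SDS-PAGE, nitrocellulose, 5% milk/TBST block, ECL detection. For the RXRα-dependence check, cells first got control or RXRα siRNA for 48 h, then compounds at 20 µM for 8 h.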

HeLa = assay: Induction of apoptosis in human HeLa cells assessed as increase in PARP cleavage at 20 uM after 8 hrs in presence of RXRalpha siRNA by Immunoblotting analysis; format: functional, cell-based
Summary of the method: (§2)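 Cells transfected (Lipofectamine 2000) with control or RXRα siRNA for 48 h. HeLa (MEM, 10% FBS) then given compound at 20 μM for 8 h; MCF-7 (MEM, 10% FBS) given 30 μM for 12 h. Lysates run on 10% SDS-PAGE, transferred to nitrocellulose, probed for PARP cleavage and detected by ECL.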

[5] = biological target: T2, Retinoic acid receptor RXR-alpha (Homo sapiens, UniProt P19793); assay: Inhibition of 9-cis-retinoic acid competition binding to RXRalpha LBD (unknown origin) by fluorescence quenching method
T2 sequence (P19793 whole entry): T1 sequence (whole entry)

MCF7 [6] = assay: Induction of apoptosis in human MCF7 cells assessed as increase in PARP cleavage at 30 uM after 12 hrs in presence of siRNA by Immunoblotting analysis; format: functional, cell-based; summary of the method: as §2
[7] = biological target: T1, Retinoic acid receptor RXR-alpha (Homo sapiens); assay: Inhibition of RXRalpha in human HeLa cells assessed as increase in PARP cleavage at 15 uM after 8 hrs in presence of TNFalpha by Immunoblotting analysis; format: cell-based
Summary of the method: (§3)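 Cells kept in medium with 0% FBS and treated with compound together with TNF-α (20 ng/mL). Exposure was 8 h for HeLa and 12 h for MCF-7. PARP cleavage read by immunoblot: 10% SDS-PAGE, nitrocellulose, blocking in 5% milk/TBST, HRP secondary antibody, ECL.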

[8] = biological target: T1, Retinoic acid receptor RXR-alpha (Homo sapiens); assay: Inhibition of RXRalpha in human MCF7 cells assessed as increase in PARP cleavage at 30 uM after 12 hrs in presence of TNFalpha by Immunoblotting analysis; format: cell-based; summary of the method: as §3

Structure (SMILES)	Activity [1]	pIC50 (MCF7 [2])	pIC50 (MDA-MB-231)	other results
CC1=C(CCc2nnn[nH]2)c2ccccc2/C1=C\c1ccccc1C(F)(F)F	Active			
CC1=C(Cc2nnn[nH]2)c2ccccc2/C1=C\c1ccc(C(C)C)cc1		4.56	5.07	
CC1=C(CCc2nnn[nH]2)c2ccccc2/C1=C\c1cccc2ccccc12	Active			inhibition [3]: Dose-dependent effect; inhibition [4]: Dose-dependent effect
CC1=C(CCc2nnn[nH]2)c2ccccc2/C1=C\c1ccc(C(F)(F)F)cc1		4.40	4.66	
CC1=C(Cc2nnn[nH]2)c2ccccc2/C1=C\c1ccccc1C(F)(F)F		4.21	4.39	
COc1ccc(/C=C2\C=C(Cc3nnn[nH]3)c3ccccc32)cc1	Active			
CC1=C(CCc2nnn[nH]2)c2ccccc2/C1=C\c1ccc(OC(F)(F)F)cc1		4.76	5.05	inhibition [3]: Dose-dependent effect; Activity (HeLa): inactive; inhibition [4]: Dose-dependent effect; pKd [5]: 5.80; Activity (MCF7 [6]): inactive; inhibition [7]: Active; inhibition [8]: Active
CC1=C(Cc2nnn[nH]2)c2ccccc2/C1=C\c1cccs1		3.90	4.27	
COc1ccc(/C=C2/C(C)=C(Cc3nnn[nH]3)c3ccccc32)cc1		3.98	4.59	
CC1=C(CCc2nnn[nH]2)c2ccccc2/C1=C\c1cccc(C(F)(F)F)c1		4.54	4.81	
CC1=C(CCc2nnn[nH]2)c2ccccc2/C1=C\c1ccccc1Cl	Active			
CC1=C(CCc2nnn[nH]2)c2ccccc2/C1=C\c1ccc(C(C)(C)C)cc1		4.51	4.90	
CC(C)c1ccc(/C=C2/C=C(CC(=O)NO)c3cc(F)ccc32)cc1		4.68	5.30	Activity (HeLa): inactive; pKd [5]: 5.95; Activity (MCF7 [6]): inactive; inhibition [7]: Active; inhibition [8]: Active
CC1=C(Cc2nnn[nH]2)c2ccccc2/C1=C\c1cccc(C(F)(F)F)c1	Active			
COc1ccc(/C=C2/C(C)=C(CCc3nnn[nH]3)c3ccccc32)cc1	Active			
CSc1ccc(/C=C2/C(C)=C(CCc3nnn[nH]3)c3ccccc32)cc1	Active			
CC1=C(CCc2nnn[nH]2)c2ccccc2/C1=C\c1ccc(C(C)C)cc1		4.57	4.91	
CC1=C(CCc2nnn[nH]2)c2ccccc2/C1=C\c1ccc(Cl)cc1		4.25	4.82	
CC(C)c1ccc(/C=C2\C=C(CCc3nnn[nH]3)c3ccccc32)cc1		4.38	4.81	
CC1=C(CCc2nnn[nH]2)c2ccccc2/C1=C\c1cccc(Cl)c1		4.34	4.61	
CC1=C(Cc2nnn[nH]2)c2ccccc2/C1=C\c1ccc(OC(F)(F)F)cc1	Active			
CC(C)c1ccc(/C=C2\C=C(Cc3nnn[nH]3)c3ccccc32)cc1	Active			
CC1=C(Cc2nnn[nH]2)c2ccccc2/C1=C\c1ccc(C(C)(C)C)cc1		4.42	4.84	
CC1=C(Cc2nnn[nH]2)c2ccccc2/C1=C\c1ccc(C(F)(F)F)cc1	Active			
CSc1ccc(/C=C2/C(C)=C(Cc3nnn[nH]3)c3ccccc32)cc1	Active			
CC1=C(Cc2noc(=O)[nH]2)c2ccccc2/C1=C\c1ccc(C(C)C)cc1		4.62	5.04	
CC1=C(CC(=O)O)c2cc(F)ccc2/C1=C\c1ccc(C(C)C)cc1				pKd [5]: 5.62
